Experimental data as given in ChEMBL document CHEMBL4406822, “Neuroactive Steroid N-Methyl-d-aspartate Receptor Positive Allosteric Modulators: Synthesis, SAR, and Pharmacological Activity” (J Med Chem, 2019).

Tests used:
[1] = molecular target: T1, Glutamate NMDA receptor; GRIN1/GRIN2A (Homo sapiens, UniProt Q05586+Q12879); test: Positive allosteric modulation of recombinant human GluN1/GluN2A receptor stably expressed in HEK293 cells assessed as increase in glycine/L-glutamate-induced channel current at -70 mV holding potential by IonWork […] method; assay type: cell-based
Method in brief: (§1)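 Stable HEK293 lines expressing GluN1/GluN2A or GluN1/GluN2B, measured by automated whole-cell patch clamp (Ionworks Barracuda). Cells were held at -70 mV and stepped to -45 mV during agonist application (EC20 L-glutamate plus 50 µM glycine). The test article was first pre-applied alone for 5 min, then co-applied with agonist to record potentiation. Concentration-response percent potentiation gave EC50 and Emax.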

[2] = molecular target: T1, Glutamate NMDA receptor; GRIN1/GRIN2A; test: Positive allosteric modulation of recombinant human GluN1/GluN2A receptor stably expressed in HEK293 cells assessed as increase in glycine/L-glutamate-induced channel current at -70 mV holding potential by IonWork […] method relative to control; assay type: cell-based; method in brief: as §1
[3] = molecular target: T2, Glutamate NMDA receptor; GRIN1/GRIN2B (Homo sapiens, UniProt Q05586+Q13224); test: Positive allosteric modulation of recombinant human GluN1/GluN2B receptor stably expressed in HEK293 cells assessed as increase in glycine/L-glutamate-induced channel current at -70 mV holding potential by IonWork […] method; assay type: cell-based; method in brief: as §1
[4] = Stability in human liver microsomes; assay type: ADME, Microsome; conditions: read-out: Stability
[5] = Stability in rat liver microsomes; assay type: ADME, Microsome; conditions: read-out: Stability
[6] = molecular target: T2, Glutamate NMDA receptor; GRIN1/GRIN2B; test: Positive allosteric modulation of recombinant human GluN1/GluN2B receptor stably expressed in HEK293 cells assessed as increase in glycine/L-glutamate-induced channel current at -70 mV holding potential by IonWork whole cell patch clamp method relative to control
[7] = Clearance in iv dosed rat; assay type: ADME, organism-based; conditions: in vivo
[8] = Volume of distribution at steady state in rat; assay type: ADME; conditions: in vivo, read-out: Vdss
[9] = Half life in rat; assay type: ADME; conditions: in vivo
[10] = Oral bioavailability in rat; assay type: ADME, organism-based; conditions: in vivo
[11] = Ratio of drug level in Sprague-Dawley rat brain to plasma at 2.5 mg/kg, iv measured after 1 hr; assay type: ADME, organism-based; conditions: brain and plasma, read-out: BPR
[12] = Ratio of drug level in Sprague-Dawley rat brain to plasma at 10 mg/kg, ip measured after 1 hr; assay type: ADME, organism-based; conditions: brain and plasma, read-out: BPR

Row | SMILES | EC50 [1] [µM] | Emax [2] [%] | EC50 [3] [µM] | microsomal CLint [4] [µL/min/mg] | microsomal CLint [5] [µL/min/mg] | Emax [6] [%] | clearance [7] [mL/min/kg] | Vd [8] [L/kg] | half-life [9] [h] | bioavailability [10] [%] | Kp at 1 h [11] | Kp at 1 h [12]
1 | C[C@H](CC[C@H](O)C1CC1)[C@H]1CC[C@H]2[C@@H]3CC=C4C[C@@](C)(O)CC[C@]4(C)[C@H]3CC[C@]12C | 0.32 | 230 | 0.17 | < 10 | 28 | 150 |  |  |  |  |  | 
2 | C[C@H](CC[C@@H](O)C(F)(F)F)[C@H]1CC[C@H]2[C@@H]3CC=C4C[C@@](C)(O)CC[C@]4(C)[C@H]3CC[C@]12C | 0.03 | 150 | 0.31 | 3 | 9 | 230 | 31.7 | 2.8 | 1.9 | 70 | 1 | 
3 | C[C@H](CCC1(O)CC1)[C@H]1CC[C@H]2[C@@H]3CC=C4C[C@@H](O)CC[C@]4(C)[C@H]3CC[C@]12C | 0.9 | 280 | 0.31 | 10 | 35 | 280 |  |  |  |  |  | 
4 | C[C@H](CC[C@H](O)C1CCC1)[C@H]1CC[C@H]2[C@@H]3CC=C4C[C@@](C)(O)CC[C@]4(C)[C@H]3CC[C@]12C | 0.12 | 300 | 0.12 | < 10 | 31 | 530 |  |  |  |  |  | 
5 | CC[C@H](O)CC[C@@H](C)[C@H]1CC[C@H]2[C@@H]3CC=C4C[C@@](C)(O)CC[C@]4(C)[C@H]3CC[C@]12C | 0.1 | 250 | 0.084 | 15 | 10 | 160 |  |  |  |  |  | 
6 | C[C@H](CCC1(O)CC1)[C@H]1CC[C@H]2[C@@H]3CC=C4C[C@@](C)(O)CC[C@]4(C)[C@H]3CC[C@]12C | 0.08 | 300 | 0.41 | 6 | 23 | 180 |  |  |  |  |  | 
7 | CC(C)[C@H](O)CC[C@@H](C)[C@H]1CC[C@H]2[C@@H]3CC=C4C[C@@H](O)CC[C@]4(C)[C@H]3CC[C@]12C | 0.037 | 220 | 0.055 | 28 | 93 | 140 |  |  |  |  |  | 
8 | C[C@H](CC(C)(C)O)[C@H]1CC[C@H]2[C@@H]3CC=C4C[C@@H](O)CC[C@]4(C)[C@H]3CC[C@]12C | > 10 |  | > 10 | 18 | 63 |  |  |  |  |  |  | 
9 | C[C@H](CCC(C)(C)O)[C@H]1CC[C@H]2[C@@H]3CC=C4C[C@](C)(O)CC[C@]4(C)[C@H]3CC[C@]12C | > 10 |  | 3.9 |  |  | 160 |  |  |  |  |  | 
10 | C[C@H](O)CC[C@@H](C)[C@H]1CC[C@H]2[C@@H]3CC=C4C[C@@](C)(O)CC[C@]4(C)[C@H]3CC[C@]12C | > 10 |  | 3 | < 10 | 56 | 50 |  |  |  |  |  | 
11 | CC(C)[C@H](O)CC[C@@H](C)[C@H]1CC[C@H]2[C@@H]3CC=C4C[C@@](C)(O)CC[C@]4(C)[C@H]3CC[C@]12C | 0.12 | 200 | 0.19 | < 10 | 11 | 230 | 38.3 | 3.1 | 2.2 | 25 |  | 0.8
12 | C[C@H](CC[C@@H](O)C1CC1)[C@H]1CC[C@H]2[C@@H]3CC=C4C[C@@](C)(O)CC[C@]4(C)[C@H]3CC[C@]12C | 0.077 | 220 | 0.19 | 10 | 20 | 280 | 68.3 | 4.4 | 1.8 |  |  | 3.2
13 | C[C@H](CC[C@H](O)C(F)(F)F)[C@H]1CC[C@H]2[C@@H]3CC=C4C[C@@](C)(O)CC[C@]4(C)[C@H]3CC[C@]12C | 0.22 | 260 | 0.11 | 4 | 12 | 170 |  |  |  |  |  | 
14 | C[C@H](CC[C@@H](C)O)[C@H]1CC[C@H]2[C@@H]3CC=C4C[C@@](C)(O)CC[C@]4(C)[C@H]3CC[C@]12C | > 10 |  | > 10 | 11 | 67 |  |  |  |  |  |  | 
15 | CC[C@@H](O)CC[C@@H](C)[C@H]1CC[C@H]2[C@@H]3CC=C4C[C@@](C)(O)CC[C@]4(C)[C@H]3CC[C@]12C | 0.42 | 220 | 0.03 | < 10 | 25 | 130 |  |  |  |  |  | 
16 | C[C@H](CCCC(C)(C)O)[C@H]1CC[C@H]2[C@@H]3CC=C4C[C@@H](O)CC[C@]4(C)[C@H]3CC[C@]12C | > 10 |  | > 10 | 23 | 31 | 67 | 41.7 | 1.2 | 0.38 | 6 |  | 
17 | COC(C)(C)CC[C@@H](C)[C@H]1CC[C@H]2[C@@H]3CC=C4C[C@@](C)(O)CC[C@]4(C)[C@H]3CC[C@]12C | > 10 |  | > 10 |  |  |  |  |  |  |  |  | 
18 | C[C@@H](CCC(C)(C)O)[C@H]1CC[C@H]2[C@@H]3CC=C4C[C@@](C)(O)CC[C@]4(C)[C@H]3CC[C@]12C | > 10 |  | > 10 |  |  |  |  |  |  |  |  | 
19 | CC(C)(O)CCC[C@H]1CC[C@H]2[C@@H]3CC=C4C[C@@](C)(O)CC[C@]4(C)[C@H]3CC[C@]12C | 0.55 | 120 | 0.16 |  |  | 120 |  |  |  |  |  | 
20 | CC(O)CC[C@@H](C)[C@H]1CC[C@H]2[C@@H]3CC=C4C[C@@H](O)CC[C@]4(C)[C@H]3CC[C@]12C (stereo partly drawn) | 0.32 | 150 | 0.14 | 7 | 17 | 180 |  |  |  |  |  | 
21 | C[C@H](CCCO)[C@H]1CC[C@H]2[C@@H]3CC=C4C[C@@H](O)CC[C@]4(C)[C@H]3CC[C@]12C | 3 | 290 | > 10 | 13 | 25 |  |  |  |  |  |  | 
22 | C[C@H](CC[C@@H](O)C1CCC1)[C@H]1CC[C@H]2[C@@H]3CC=C4C[C@@](C)(O)CC[C@]4(C)[C@H]3CC[C@]12C | 0.27 | 250 | 0.27 | < 10 | 25 | 410 | 88.3 | 2.9 | 0.84 | 18 |  | 
23 | C[C@@H]([C@H]1CC[C@H]2[C@@H]3CC=C4C[C@@H](O)CC[C@]4(C)[C@H]3CC[C@]12C)C(C)(C)O | > 10 |  | > 10 | 6 | 48 |  |  |  |  |  |  | 
